Laboratory results from ChEMBL document CHEMBL4513216, “Probing the Open Global Health Chemical Diversity Library for Multistage-Active Starting Points for Next-Generation Antimalarials” (ACS Infect Dis, 2020).

Assay: Toxicity liver stage against HepG2, at 10uM
Format: cell-based
Parameters: test concentration 10 uM, cell line HepG2-A16-CD81EGFP
Conditions: human, HepG2-A16-CD81EGFP cells; read-out: INHIBITION
Summary of the method: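 Uninfected HepG2-A16-CD81EGFP cells, 3 × 10^3 per well, 1536-well, plated on prespotted compound at 10 μM final, parasite-free screening media added to match infected plates; puromycin 10 μM positive, DMSO 0.5% negative; run in parallel with 48 h PbLuc assay at 37 °C, 5% CO2; viability by CellTiter-Glo luminescence, normalized to controls.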

SMILES | cytotoxicity at 10 µM
COCCC(=O)N1CCC2(CN(Cc3ccc(OC)c(F)c3)C2)C1 | -10.4%
Cn1ccnc1C1CCCN(C(=O)c2ccc3nccnc3c2)C1 (stereo unspecified) | 19.7%
COCCCN1CC2(CCN(C(=O)c3ncc(F)cc3F)CC2)CC1=O | -3.94%
CC(C)Cc1noc(CNc2cccc(-c3nnnn3C)c2)n1 | 4.6%
CNC(=O)[C@@H](C1CCCCC1)N1CCC[C@H]1C(=O)N(C)CCN(C)C | -0.39%
c1cnc(N2CCO[C@H]3CN(Cc4cc[nH]n4)C[C@H]32)cn1 | 9.07%
NC(=O)c1cc(C2CCCN(CCOCC(F)(F)F)C2)n[nH]1 (stereo unspecified) | -11.8%
Cc1cc(CN2CC[C@H]3OCC[C@@]3(C(=O)NCc3ccco3)C2)no1 | 6.73%
COCC(=O)N1CCCCC1c1nc(CN(C)C(C)=O)cc(N(C)C)n1 (stereo unspecified) | 3.37%
Cc1nnc(CN(C)CCc2nc(-c3cccc(Cl)c3)no2)n1C | 2.53%
O=C(c1ccc2c(c1)CCC2)N1CCCCC1C1OCCO1 (stereo unspecified) | 0.197%
Cn1cccc1C(=O)N1CCc2ncnc(N3CCOCC3)c2CC1 | -74.3%
Cc1c[nH]c(C2COCCN2C(=O)c2n[nH]c(=O)c3ccccc23)n1 (stereo unspecified) | -0.555%
COc1ncccc1NC(=O)NC1CCOc2ccccc21 (stereo unspecified) | -7.62%
Cc1nc(CC(C)C)sc1C(=O)N1CCC1 | 15.8%
Cc1cc(NCc2csc(-c3ccsc3)n2)no1 | -0.912%
CC(C)(C)c1nc(CN2CCCC2Cn2cncn2)no1 (stereo unspecified) | 1.93%
CC(=O)N1CCC(c2nnc3ccc(C(=O)NCCN(C)C)cn23)C1 (stereo unspecified) | -104%
CC(C)CC(=O)N(C)Cc1nc(C(F)(F)F)cs1 | 8.32%
CSc1ccc(OC(C)C(=O)Nc2cc[nH]n2)cc1 (stereo unspecified) | 7.71%
Cn1cnnc1C1CCN(c2nc3ccccc3o2)CC1 | 14.1%
O=C1N(Cc2ccc(F)c(F)c2)CCCC12CCN(C1CCCC1)C2 (stereo unspecified) | -2.8%
CN(Cc1ccc2c(c1)OCO2)C(=O)c1ccn(C)c(=O)c1 | 3.01%

SMILES | cytotoxicity at 10 µM
CC(C)C1CCC(N2CCN(CCS(C)(=O)=O)CC2)CC1 (stereo unspecified) | 7.23%
Cc1ccc(SCC2CNc3nc4ccccc4c(=O)n32)c(C)c1 (stereo unspecified) | 6.76%
CCCn1[nH]c(CNc2ccccc2)nc1=O | 9.98%
CC(CN1CCOCC1)NC(=O)N(C)Cc1ccc(Cl)s1 (stereo unspecified) | 7.21%
O=C1CN(C(=O)C2CCOCC2)CCN1Cc1ccc(Cl)cc1 | -146%
COc1ccc(C)cc1NC(=O)CNc1ccn(CC(N)=O)n1 | -8.28%
COc1ccc(C2CNCCN2C(=O)c2nccc3ccccc23)cc1 (stereo unspecified) | 4.1%
COCCn1cc(C(=O)N2CCCC2c2cnn(C)c2)ccc1=O (stereo unspecified) | 5.92%
c1cc(-c2nnn3c2COC(CNCC2CCOCC2)C3)ccn1 (stereo unspecified) | -23.8%
CCn1c(C2CCCN(Cc3ccc(OC)c(C)c3C)C2)nn(C)c1=O (stereo unspecified) | 5.52%
Cc1cccc2[nH]c(C3CCN(C(=O)c4cnc(O)cc4O)CC3)nc12 | 3.09%
Cc1csc(C2(NCCC(=O)N3CCOCC3)CCCC2)n1 | -11.4%
N#Cc1ccc(C(=O)N2CCC(Oc3ccc(C#N)cn3)CC2)cc1 | 7.92%
CC(C)(C)c1ncc2c(n1)CN(C(=O)c1ccc(C#N)nc1)C2 | -6.39%
CCOc1cccc(CCNC(=O)NC2CCc3[nH]ncc3C2)n1 (stereo unspecified) | 8.95%
Cc1cc(Cl)cc(C)c1CNC1CCN(CC(=O)N(C)C)CC1 | -1.51%
O=C(c1ccccc1)N1CCO[C@@H]2CN(Cc3ccc[nH]3)C[C@@H]2C1 | -98%
Cc1ccc(F)cc1C(=O)NCc1ccc(C(=O)O)o1 | -10.1%
O=C(NCC1CC1)[C@@H]1CC[C@@H]2[C@@H](CCN2CCOCc2ccccc2)O1 | -112%
Cc1nc(-c2ccccc2)sc1CNC1CCc2ncnn2C1 (stereo unspecified) | -4.07%
CC(C)(C)n1ncc(NCC(O)c2ccccc2C(F)(F)F)c(Cl)c1=O (stereo unspecified) | 53.6%
Cc1ccc(CCC(=O)N2CCOCC2c2ncon2)c(C)c1 (stereo unspecified) | -6.76%
COc1ccc(CNC(Cc2ccsc2)c2ccc(C)cn2)c(OC)c1 (stereo unspecified) | 6.36%

SMILES | cytotoxicity at 10 µM
CN1CCN(Cc2nnc(C3CCN(CC4CC4)CC3)n2C)CC1 | -13.6%
O=C(c1cccc2c1OCCO2)N1CCCCC1Cn1cccn1 (stereo unspecified) | -4.94%
COc1ccccc1C(=O)N1Cc2cc(C)ccc2OCC1CN(C)C (stereo unspecified) | 5.2%
O=C(CNc1cccc(S(=O)(=O)C(F)F)c1)NCc1ccco1 | -40.5%
Cc1cnc(N2CCCC3(COCCN(c4nccs4)C3)C2)nc1 (stereo unspecified) | -112%
Cc1cnc(N2CCC(OCCN3CCCCC3)C2)nc1C (stereo unspecified) | -43.9%
CCCn1nnnc1CSCc1cn2c(C)cccc2n1 | 8%
Cc1noc(C)c1CC(=O)Nc1ccn(CC(N)=O)n1 | 9.86%
COc1ccc(Cn2c(CCc3c(C)n[nH]c3C)n[nH]c2=O)cc1 | -144%
CCC(=O)N1CCC(NCc2cc(C(F)(F)F)ccc2Cl)C1 (stereo unspecified) | -4.04%
CC(C)c1nnc2n1CCN(Cc1cccc3c1OCCO3)C2 | -1.26%
N#Cc1cccc(NS(=O)(=O)c2ccc(C(=O)O)cc2F)c1 | -3.67%
CC1(C)CN(C(=O)c2ccc3nncn3c2)CCS1 | -4.5%
CCS(=O)(=O)NCC1OCCc2cn(CCOC)nc21 (stereo unspecified) | 9.43%
CCNCCOc1ccc(-c2cc(N)nc3[nH]ccc23)cc1 | 24.3%
CCS(=O)(=O)N1C[C@@H](O)[C@H](N(C)Cc2ccc(F)cc2)C1 | 4.54%
O=C(NC1CC1)[C@H]1C[C@@H]2CCN(CCc3ccccc3)C[C@H]2O1 | 6.46%
CCC(C)N(Cc1sccc1C)C(=O)c1cc(N)ccn1 (stereo unspecified) | 9.8%
Cc1noc(C)c1CCC(=O)N1CCN(Cc2cscn2)CC1 | -6.28%
CCCc1nc(C)cc(NCCc2nnc(N)s2)n1 | 3.07%
Cc1ccc(C(=O)NC(CN2CCCC2)c2ccccc2)c(=O)[nH]1 (stereo unspecified) | -2.32%
Cc1cc(C)nc(NC2CCCN(CCCc3ccccc3)C2)n1 (stereo unspecified) | 2.49%
O=C(NCCc1ccn(-c2ccccc2)n1)N1CCCC(O)C1 (stereo unspecified) | -41.8%

SMILES | cytotoxicity at 10 µM
Cn1ccnc1C1(O)CCN(C(=O)CCc2ccccc2)CC1 | 1.37%
COc1ccc(-c2ccc(C3CNCCO3)nc2)cc1 (stereo unspecified) | -8.88%
Cc1cc(C(F)(F)F)nc(C2COCCN2S(C)(=O)=O)n1 (stereo unspecified) | -2.6%
Cc1cnc(C(=O)N2CCN(C(=O)C(C)C)[C@@H]3CS(=O)(=O)C[C@@H]32)cn1 | 7.91%
CSC(C)C(=O)N1CCN(CCO)CC1 (stereo unspecified) | -6.69%
CCCn1nnnc1COC(=O)C1COc2ccccc2O1 (stereo unspecified) | 3.72%
c1ccc(-c2nc3c(c(NCc4n[nH]c5c4CCC5)n2)CCNC3)cc1 | -12.8%
CS(=O)(=O)N1CCC(c2nc3ccc(-c4cccc(F)c4)cn3n2)CC1 | 22.6%
CC1(c2ccc(Br)cc2)CC(=O)N(CCC(N)=O)C1=O (stereo unspecified) | -3.74%
CCn1ccnc1CN1CCCN(C(=O)c2cncnc2C)CC1 | 5.65%
COc1ccc(S(=O)(=O)NCCC(=O)NCc2ccoc2)cc1OC | 10.8%
Cc1cc(S(=O)(=O)Nc2cccc(OC(F)F)c2)sc1C(=O)O | -0.229%
Cc1nccn1CCN(C)C(=O)C1CCN(C(=O)C2CCC2)CC1 | -1.45%
O=S(=O)(CC1CC1)c1ncc(CN2CCOCC2)n1CC1CCCO1 (stereo unspecified) | -3.06%
O=C(COCC1CC1)N1CCCC(n2ccnc2)C1 (stereo unspecified) | 0.0481%
Cn1ncc2c1NC(=O)CC2c1cc2c(cc1Cl)OCO2 (stereo unspecified) | 55.6%
O=C(CCc1ccc(Cl)s1)N1CCCC(N2CCNC2=O)C1 (stereo unspecified) | 1.09%
CSCC(C)(O)CNC(=O)c1cc(F)ccc1Br (stereo unspecified) | -5.41%
COc1cccc(CNC(Cc2cccs2)c2nc(C)c(C)s2)c1OC (stereo unspecified) | -12.9%
Cc1noc2nc3c(c(C(=O)/N=c4\[nH]nc(C(C)C)s4)c12)CCC3 | -6.53%
CC(C)c1ccc(CS(=O)(=O)CC(=O)NCc2ccccc2F)cc1 | 8.31%
Cc1nc2[nH]cc(C(=O)N3CCCCC3c3ccc(F)cc3)c(=O)n2n1 (stereo unspecified) | 3.63%
O=S(=O)(Cc1ccc(F)cc1)NCCc1nnc2n1CCC2 | 17.2%

SMILES | cytotoxicity at 10 µM
CCC(C)c1noc(C2CCN(C(=O)c3cccnc3)CC2)n1 (stereo unspecified) | -10.7%
COc1ccc(Cc2c(O)nc(SC)n(-c3ccccc3)c2=O)cc1 | 1.76%
CC(C)(C)C(=O)N1C[C@@H](F)[C@@H](OCc2nc3ccccc3o2)C1 | 3.33%
CCC[C@H]1CN(S(C)(=O)=O)C[C@@H]1NC(=O)CCCn1ccnc1 | 4.47%
O=C(c1cccnc1)N1CCOC(Cc2ccccc2Cl)C1 (stereo unspecified) | 2.12%
CCN1Cc2c(C(=O)NC(C)C)ncn2-c2ccccc2S1(=O)=O | -83.9%
Cc1ccccc1C(=O)N1CCCn2nnc(Cn3cccn3)c2C1 | 9.94%
CCc1ncnc2c1CCN(Cc1cccs1)CC2 | 4.98%
C[C@@H]1CN(C2CCCCC2)CC[C@@]1(O)C1CCOCC1 | -7.58%
c1cnn(-c2ccc(CN3CCOC(Cn4cncn4)C3)cc2)c1 (stereo unspecified) | -13.6%
CNC(=O)C(NC(=O)c1c(C)noc1C)c1ccc(F)c(F)c1 (stereo unspecified) | -18.3%
Cc1ccccc1C1(CNc2nnc(C)c(C)c2C#N)CCOCC1 | -2.1%
COc1ccc(C[C@H]2CN(C(=O)c3ncccn3)CC[C@@H]2OC)cc1 | 4.65%
Cc1noc(C2CCCN(C(=O)c3ccc(F)cc3F)C2)n1 (stereo unspecified) | 2.01%
O=C1NC2(CCN(CC(=O)N3CCOCC3)CC2)Nc2ccccc21 | -1.71%
O=C(O)CCc1cc2n(n1)CCCN(C(=O)c1ccc(Cl)s1)C2 | -6.06%
Cc1nc(CN(C)CC2CCCN(CCc3ccc(Cl)cc3)C2)no1 (stereo unspecified) | 8.15%
c1ccc(CN2CCCn3nnc(Cn4cccc4)c3C2)nc1 | 8.37%
CC(C)C1CN(S(=O)(=O)c2ccc(C#N)cc2)CCS1 (stereo unspecified) | 6.88%
